Here are results for nine molecules from ChEMBL document CHEMBL1123629, “Resolution, absolute configuration, and cholinergic enantioselectivity of (-)- and (+)-c-2-methyl-r-5-[(dimethylamino)methyl]-1,3-oxathiolane t-3-oxide methiodide and related sulfones” (1987).

Test [1] in a line: Muscarinic selectivity is reported as the ED50 ratio (ED50 Nicotinic / ED50 Muscarinic). Format: functional. The method in brief: (§1)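 Selectivity is computed from nicotinic (frog rectus abdominis) and muscarinic (guinea pig ileum) data as ED50(N)/ED50(M) and as EPMR(N)/EPMR(M). Each ED50 comes from regressing the angular transform of fractional effect on log agonist concentration, with carbachol as the reference.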

Test [2] in a line: Muscarinic selectivity is reported as the EPMR ratio (EPMR Nicotinic/ EPMR Muscarinic). Format: functional. The method in brief: as §1
For another test, the species on record is Cavia porcellus. In words: Muscarinic activity on guinea pig ileum. Format: functional.
Test [3] is described as follows: Equipotent molar ratio(EPMR) between the ED50 of compound and ED50 of carbachol calculated on frog rectus abdominis. Format: functional, Rectus abdominis muscle. The method in brief: (§2)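 ED50 for test agonist and for carbachol (reference) were obtained by regressing the angular transform of fractional contractile effect against log agonist concentration. Potency is expressed as the equipotent molar ratio, ED50 test/ED50 carbachol. Values below 1 indicate greater potency than carbachol.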

Test [4] can be described thus: Equipotent molar ratio(EPMR) between the ED50 of compound and ED50 of carbachol calculated on guinea pig ileum. Format: functional. The method in brief:
as §2

The nature of test [5]: Nicotinic activity on frog rectus abdominis. Format: functional, Rectus abdominis muscle.
Test [6] is described as follows: Eudismic ratio was determined in guinea pig ileum. Format: functional.
Test [7] can be described thus: Eudismic ratio was determined in frog rectus abdominis. Format: functional, Rectus abdominis muscle.

In the case of `C[C@@H]1O[C@H](C[N+](C)(C)C)CS1(=O)=O`, the Selectivity was 24 in test [1] and 0.5 in test [2].
In the case of `C[C@@H]1O[C@H](C[N+](C)(C)C)CS1(=O)=O` (racemic), the results for the Selectivity in test [1] and in test [2] were 3 and 0.05, respectively.
Regarding `C[C@@H]1O[C@H](C[N+](C)(C)C)CS1(=O)=O.[I-]` (racemic), the ED50 in the test filed under Cavia porcellus amounted to 0.000264 nM. Besides, the EPMR in test [3] is 15; in test [4], 281.
For the molecule `C[C@H]1O[C@H](C[N+](C)(C)C)C[S+]1[O-].[I-]` (mixture of isomers), the ED50 in the test listed under Cavia porcellus came out at 19.6 nM; in test [5] it was 2100 nM. Besides, the EPMR was 41 in test [3] and 209 in test [4].
In the case of `C[C@@H]1O[C@H](C[N+](C)(C)C)CS1(=O)=O.[I-]`, the ED50 in the test filed under Cavia porcellus came out at 0.000158 nM. For the same molecule, the figures for the EPMR in test [3] and in test [4] were 76 and 168, respectively.
For the molecule `C[C@H]1O[C@@H](C[N+](C)(C)C)CS1(=O)=O.[I-]`, the Selectivity was 2.1 in test [1] and 0.04 in test [2]. The Eudismic ratio is listed as 1 in test [6] and 12 in test [7]. Moreover, in test [5], the ED50 was found to be 0.033 nM. Further, the EPMR in test [3] is 6.5; in test [4] it was 170.
Regarding `C[N+](C)(C)CCOC(N)=O.[Cl-]` [CARBACHOL], the ED50 stood at 94 nM in the test listed under Cavia porcellus and 5100 nM in test [5]. Moreover, the EPMR in test [3] and in test [4] was 1 throughout.
Consider `C[C@@H]1O[C@H](C[N+](C)(C)C)C[C@H]1O` (racemic) [MUSCARINE], for which the ED50 in the test listed under Cavia porcellus was 79.4 nM; in test [5], greater than 500. In addition, the figures for the EPMR in test [3] and in test [4] were greater than 95 and 0.8, respectively.
For `C[C@H]1O[C@@H](C[N+](C)(C)C)C[S+]1[O-].[I-]` (mixture of isomers), in that order: 12.2 nM, 2300 nM, 45 and 1.3.
